# Source: PubChem (several laboratories)
# APJ antagonist: blocks the human apelin receptor APJ | P35414 | CHO-K1 APJ beta-arrestin complementation, luminescence | inhibition, % at 20 µM | 330,000 compounds, 0.32% hits | AID 2521;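 active means inhibition above about 40% at 20 µM, limit read from the data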;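 further: cells challenged with 10 nM apelin-13 agonist together with compound; plate controls were apelin-13 plus DMSO wells for no effect and DMSO wells lacking apelin-13 for full effect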
# B2AR ag: agonists of human beta-2 adrenergic receptor inducing internalization; P07550; 340,000 compounds, 0.43% hits; Am2.2-beta2AR cells, FAP receptor internalization, flow cytometry; response, % (no concentration beside the values);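 active means response above a set limit, near 3 SD of response in nonfluorescent compounds, cut at about 42% in these data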
# CCR6 antagonist: blocks CCL20-driven beta-arrestin recruitment at human CCR6 | P51684 | CHO-K1 CCR6 PathHunter beta-arrestin, luminescence, CCL20-stimulated | inhibition, % at 20 µM | 340,000 compounds, 0.49% hits | AID 493098;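 active means compounds whose inhibition of the agonist-driven luminescence signal at 20 µM reaches about 50%, limit read from the data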;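 further: cells stimulated with CCL20 at 14 nM final; plate controls were DMSO with CCL20 for no effect and DMSO without agonist for full effect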
# Target sequence (P51684 whole entry, looked up): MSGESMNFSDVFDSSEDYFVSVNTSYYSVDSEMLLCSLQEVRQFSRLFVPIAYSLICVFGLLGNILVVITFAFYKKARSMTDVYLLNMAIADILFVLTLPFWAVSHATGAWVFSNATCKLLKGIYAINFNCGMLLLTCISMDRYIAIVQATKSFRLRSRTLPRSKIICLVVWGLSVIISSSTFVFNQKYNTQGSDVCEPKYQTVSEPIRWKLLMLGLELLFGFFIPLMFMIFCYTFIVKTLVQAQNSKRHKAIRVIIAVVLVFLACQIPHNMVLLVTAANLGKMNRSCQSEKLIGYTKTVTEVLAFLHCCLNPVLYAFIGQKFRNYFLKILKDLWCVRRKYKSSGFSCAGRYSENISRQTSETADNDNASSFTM
# CXCR6 inh: inhibitors of human CXCR6 receptor | O00574 | CHO-K1 PathHunter CXCR6 beta-arrestin, luminescence | inhibition, % at 20 µM | 360,000 compounds, 0.36% hits | AID 602244; in the data active means inhibition above about 34%, passing the limit was not always enough;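 further: antagonist mode with CXCL16 agonist at 10 nM final; 0% = 10 nM CXCL16 with DMSO and 100% = unstimulated wells without agonist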
# APJ ag: agonists of human APJ apelin receptor; P35414; AID 2520; 330,000 compounds, 0.11% hits; CHO-K1 APJ PathHunter beta-arrestin, luminescence; 0% DMSO wells, 100% apelin; activation, % at 20 µM;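 active means activation more than six SD over the plate average, tested at 20 µM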;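 further: 0% = DMSO alone and 100% = apelin-13 at 10 nM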
#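 Test system: CHO-K1 APJ beta-arrestin complementation cell line | Compound: Single test compound dose, 20 µM final, 1% DMSO | Incubation: Compound 90 min 25 °C, reagent 1 h | Measured by: beta-gal luminescence | Read-out basis: APJ–arrestin association signal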
# PfG6PD inh: PfG6PD (Plasmodium falciparum) enzyme inhibition; PfGluPho enzyme, NADPH resazurin-diaphorase fluorescence; inhibition, % at 20 µM; 350,000 compounds, 0.78% hits; AID 504690;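 active means inhibition reaching at least a set limit at 20 µM in the primary screen, cut at about 59% in these data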;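 further: 0% = DMSO wells with substrate and 100% = DMSO wells lacking glucose-6-phosphate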
# CXCR6 antag conf: confirmation of human CXCR6 receptor antagonists; 700 compounds, 65% hits; AID 602409; inhibition, % at 20 µM; shares compounds with CXCR6 inh; CHO-K1 CXCR6 PathHunter beta-arrestin, luminescence;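 active means mean inhibition over four retests above 40%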;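 further: receptor stimulated with 10 nM CXCL16 agonist; beta-galactosidase fragment complementation upon beta-arrestin recruitment to receptor; plate controls were CXCL16 plus DMSO for no effect and DMSO without CXCL16 for full effect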
# * = called active by the depositor; . = no result given. Rows were chosen to be rich in hits. Some 1.7% of all compounds tested hit in one or more screens of this group.
SMILES,APJ antagonist,B2AR ag,CCR6 antagonist,CXCR6 inh,APJ ag,PfG6PD inh,CXCR6 antag conf
CCOC(=O)C1CCCN(c2c(NCCCN(CC)c3ccccc3)c(=O)c2=O)C1 (stereo unspecified),-13,14,-4,-1,-1,3,.
C#CCOCCOCCOCCNc1nc(N2CCN(C(=O)CCCCCCCCCCNC(=O)[C@H](CO)n3cc(CCCSC)nn3)CC2)nc(N2CCN(C(=O)CCCCCCCCCCNC(=O)[C@H](CCCCN)n3cc(CCO)nn3)CC2)n1,7,35,15,8,-3,21,.
O=C(Nc1nnc(-c2cccs2)o1)c1cccc(Oc2ccccc2)c1,-45,4,34,44*,-3,-31,37
O=C(C(=Cc1ccc(F)cc1)C(=O)c1ccccc1)c1ccccc1,.,.,.,42*,.,.,58*
CCOc1cc(/C=C2\C(=O)N(c3cccc(C(F)(F)F)c3)C(=O)c3ccccc32)ccc1O,15,20,46,44*,-2,3,43*
CN1CCN(c2ncnc3c2ncn3[C@H]2CN(Cc3cccs3)C[C@@H](CO)O2)CC1,.,.,.,0,.,.,.
CN(C)CCN(Cc1cc2cc3c(cc2nc1Cl)OCO3)C(=O)c1ccco1,8,-2,-10,-3,-4,-4,.
Cc1ccc2c(=O)cc(C(=O)NCc3ccccc3)oc2c1C,10,9,-3,-20,-4,0,.
CC(=O)c1sc2nc(C)cc(C)c2c1N,-10,18,-3,2,-2,25,.
CCNC(=O)c1nc[nH]c1C(=O)NCC,-11,1,25,59*,-5,2,-1
Cc1cc(C)n(-c2cccc(Cl)c2C#N)n1,-2,20,6,-4,-3,4,.
O=C(Nc1cc(=O)[nH]c(=O)[nH]1)c1cc(Cl)ccc1Cl,14,16,20,-1,1,0,.
COC(=O)c1ccc(CN2C(=O)NC3(CCCc4ccccc43)C2=O)o1 (stereo unspecified),5,3,31,46*,-1,-6,-5
Cc1ccc(C(=O)NNC(=O)c2ccccc2)cc1S(=O)(=O)N1CCCCC1,14,-2,8,3,-1,-3,.
O=C(NCc1ccc2c(c1)OCO2)c1nc(S(=O)(=O)Cc2ccccc2F)ncc1Cl,18,16,49,70*,6,29,62*
CC(C(Sc1ccccc1N)c1ccccc1)[N+](=O)[O-] (stereo unspecified),16,33,48,30*,0,57,28
CC(=NNC(=S)N1CCCCC1)c1cccc(C)n1,.,3,23,43*,.,34,20
N#Cc1ccccc1S(=O)(=O)N1CCN(Cc2cc3c(cc2Br)OCCO3)CC1,.,.,.,-3,.,6,.
COc1ccc(C(=O)OCC(=O)NCCN2C(=O)CSC2=O)cc1[N+](=O)[O-],14,2,7,-3,-2,-15,.
c1ccc(-c2nnc(-c3ccccc3)nn2)cc1,-13,2,22,22,-6,-5,.
CCc1nnc(NC(=O)c2cc(-c3ccncc3)nc3ccccc23)s1,-13,6,-3,47*,-1,-16,29
O=C1CC(SCc2nc3ccccc3[nH]2)C(=O)N1c1cccc(Cl)c1 (stereo unspecified),25,-8,7,-4,-4,9,.
CCc1c2ccccc2nn1-c1ccccc1C(=O)C(C)=O,7,-1,12,7,3,27,.
O=C(Nc1ccsc1C(=O)O)c1ccc(Cl)cc1,-2,5,6,2,-1,11,.
O=C(N/N=C/c1c[nH]c2ccccc12)c1sc2ccccc2c1Cl,11,-7,16,-5,-1,16,.
SMILES,APJ antagonist,B2AR ag,CCR6 antagonist,CXCR6 inh,APJ ag,PfG6PD inh,CXCR6 antag conf
CN1C(=O)/C(=N/OC(=O)c2ccccc2)c2ccccc21,31,-6,44,40*,-4,14,35
Nc1cccc2c1C(=O)N(C(=O)/C=C/c1cccc(F)c1)C2=O,20,-19,53*,50*,1,44,45*
N#C/C(=C/c1ccc(N2CCCCCC2)o1)c1ccc(Cl)cc1,31,-918,42,24,-1,57,.
C=C1CC(COc2cc(=O)oc3ccccc23)(c2ccccc2)OC1=O (stereo unspecified),.,72*,100*,89*,.,29,90*
Cc1ccccc1N(CC(=O)NCC1CCCO1)C(=O)C1(C)CC(=O)N=C2C=CC=CN21 (stereo unspecified),14,-3,6,47*,-5,-13,20
COc1ccc(OCc2cc(C(=O)N(C)CCC3CCOCC3)no2)c(Cl)c1,-4,-6,29,4,1,7,.
C=CC[C@H](CC(=O)N(CCO)Cc1ccccc1)C(=O)NC[C@H](OC(=O)[C@@H](CC=C)Cc1ccc(F)cc1)c1ccccc1,13,23,24,48*,-2,23,19
Cc1ccccc1CS(=O)(=O)c1nnc([C@H](Cc2ccccc2)NC(=O)OC(C)(C)C)o1,24,61*,89*,64*,-4,30,58*
O=C1c2cc([N+](=O)[O-])ccc2-c2cc(Br)c(N=C(NO)C(F)(F)F)cc21,.,-4,18,14,.,17,.
COCCn1c(SCC(=O)Nc2ccc(OC)c(S(N)(=O)=O)c2)nc2ccccc2c1=O,8,1,12,3,-3,2,.
CCOc1ccc(N(CC(=O)Nc2ccccc2C(=O)N2CCOCC2)S(=O)(=O)c2ccc(F)cc2)cc1,3,-2,3,70*,-4,12,-5
CCOc1ccc(NC(=O)COC(=O)c2ccc3ncsc3c2)cc1OCC,3,-1,8,5,-3,8,.
Cc1[nH]n2c(=O)cc(-c3ccc([N+](=O)[O-])cc3)nc2c1-c1ccccc1,17,18,.,59*,-3,-27,52*
COc1ccc(CCNC(=O)COC(=O)Cc2ccc(OC)cc2)cc1,-20,-2,11,63*,-4,3,1
CC(C)CC1C(=O)N(Cc2cn(CC3CCCCC3)nn2)CCS(=O)(=O)N1Cc1ccc(-c2ccc(Cl)c(Cl)c2)cc1 (stereo unspecified),.,.,.,104*,.,27,15
Cc1ccc(NC(=O)COC(=O)CN2C(=O)NC3(CCCC3)C2=O)cc1F,-18,-2,0,4,-2,-4,.
COc1ccc(CNC(=O)c2nc(S(=O)(=O)Cc3ccccc3)ncc2Cl)cc1,8,28,45,50*,13,-12,52*
C[C@H]1CN([C@@H](C)CO)C(=O)CCCn2nncc2CO[C@@H]1CN(C)Cc1ccccc1C(F)(F)F,.,.,.,39*,.,-13,1
CCN(C(=O)COC(=O)C12CC3CC(CC(O)(C3)C1)C2)c1c(N)n(Cc2ccccc2)c(=O)[nH]c1=O,.,-5,7,2,.,-2,.
CCCCSc1ncnc2[nH]ncc12,-12,1,-7,-1,-4,-5,.
